# Shown are actives, neighbours in structure and some others; about 1.8% of the full set was active somewhere.
# Apaf1 inhib – human Apaf-1 inhibition. O14727. reconstituted apoptosome caspase-3 activity, DEVD-Rh110 fluorescence. inhibition, % at 20 µM. 330,000 tested, 0.71% active. AID 489030; active = inhibition of at least 40% at 20 µM;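 note: plate controls were DMSO wells for no effect and DEVD-CHO caspase inhibitor wells for full effect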
# Target sequence (O14727 whole entry, looked up): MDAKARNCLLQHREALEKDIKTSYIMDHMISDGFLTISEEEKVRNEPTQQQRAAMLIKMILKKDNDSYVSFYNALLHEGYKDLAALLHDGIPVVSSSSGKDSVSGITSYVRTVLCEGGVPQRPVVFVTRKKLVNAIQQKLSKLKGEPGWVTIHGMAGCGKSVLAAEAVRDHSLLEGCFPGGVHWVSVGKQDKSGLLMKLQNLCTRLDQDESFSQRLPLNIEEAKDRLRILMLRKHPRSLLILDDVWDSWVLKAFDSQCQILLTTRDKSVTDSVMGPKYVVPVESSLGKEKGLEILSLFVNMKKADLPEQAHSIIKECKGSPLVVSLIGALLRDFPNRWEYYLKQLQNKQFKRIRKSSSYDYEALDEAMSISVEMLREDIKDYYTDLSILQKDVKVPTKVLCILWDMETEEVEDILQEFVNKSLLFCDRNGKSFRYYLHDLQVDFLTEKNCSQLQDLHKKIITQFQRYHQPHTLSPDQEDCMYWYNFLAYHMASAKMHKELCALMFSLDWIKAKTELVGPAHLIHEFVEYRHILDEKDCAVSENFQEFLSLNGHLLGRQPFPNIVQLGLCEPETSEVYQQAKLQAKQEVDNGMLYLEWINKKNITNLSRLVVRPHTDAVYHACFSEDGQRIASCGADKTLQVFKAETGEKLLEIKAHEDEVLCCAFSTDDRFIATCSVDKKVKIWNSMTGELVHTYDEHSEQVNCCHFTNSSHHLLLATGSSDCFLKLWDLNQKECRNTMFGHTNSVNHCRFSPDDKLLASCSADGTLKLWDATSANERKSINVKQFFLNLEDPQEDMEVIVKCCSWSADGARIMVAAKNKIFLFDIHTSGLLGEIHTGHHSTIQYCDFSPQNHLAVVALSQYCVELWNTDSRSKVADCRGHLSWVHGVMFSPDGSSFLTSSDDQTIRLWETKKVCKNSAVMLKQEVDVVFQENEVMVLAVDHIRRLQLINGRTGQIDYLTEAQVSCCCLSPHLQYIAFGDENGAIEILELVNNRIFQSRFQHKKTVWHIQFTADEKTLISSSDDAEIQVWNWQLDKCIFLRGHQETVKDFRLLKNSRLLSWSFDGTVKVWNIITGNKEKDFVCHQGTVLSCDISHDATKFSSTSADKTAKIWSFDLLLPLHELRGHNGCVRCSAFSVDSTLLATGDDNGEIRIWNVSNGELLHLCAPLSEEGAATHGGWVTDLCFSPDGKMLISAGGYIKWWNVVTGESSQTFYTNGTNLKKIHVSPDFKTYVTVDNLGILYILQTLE
#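 Material: reconstituted apoptosome with Apaf-1, cytochrome c, caspase-9, procaspase-3, dATP. Technique: Rh110 fluorescence intensity. Buffer or medium: pH 7.5 Hepes buffer with CHAPS, BSA, DTT. Times: 30 min plus 50 min, RT.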
# PAD4 inh – inhibitors of human PAD4; recombinant PAD4, RCA probe fluorescence polarization; inhibition, % at 6.36 µM; 330,000 tested, 0.41% active; AID 485272;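 active = percent inhibition above a cutoff equal to the mean of all tested compounds plus 3 SD, cut at about 15% in these data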;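 note: 0% = PAD4 with RCA probe and DMSO and 100% = probe without PAD4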
# GSTO1 counter – blocks human GSTO1 in RBBP9 counter-screen | P78417 | recombinant GSTO1, activity-based probe fluorescence polarization | inhibition, % at 5.96 µM | 300,000 tested, 1.1% active;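 active = inhibition above the campaign mean inhibition plus 3 SD, cut at about 35% in these data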;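 note: 0% = GSTO1-1 with DMSO and 100% = wells lacking GSTO1-1 enzyme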
# CTSL1 counter – cathepsin L1 inhibition, PFM18AAP counter-screen. inhibition, % at 5.96 µM. recombinant F. hepatica cathepsin L1, Z-Leu-Arg-MCA fluorescence. 300,000 tested, 0.49% active;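 active = inhibition above the mean of all tested compounds plus 3 SD, set per screening campaign, cut at about 17% in these data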;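 note: 0% = plate median of test compound wells and 100% = 1 µM Z-Phe-Ala-diazomethylketone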
# TDP2 absorb – TDP2 (human) inhibition, absorbance primary screen. recombinant TDP2, T5PNP hydrolysis, p-nitrophenol absorbance 415 nm. inhibition, % at 12.8 µM. 370,000 tested, 0.34% active. AID 720702;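 active = inhibition above the mean of all tested compounds plus 3 SD, set per campaign, cut at about 25% in these data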;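 note: 0% = DMSO with enzyme and 100% = buffer with substrate but no TDP2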
#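 Incubation: 2 h at 37 °C; Test system: recombinant human TDP2; Quantity: enzyme 120 nM; Read-out basis: percent inhibition; Medium: 50 mM Tris-HCl pH 7.5 with Mg2+, KCl, DTT, BSA; Repeats: single replicate; Compound: 12.8 µM single point, 1% DMSO; Signal: epi absorbance; Reagent: 5 mM T5PNP chromogenic substrate; Benchmarks: no-enzyme high, DMSO-plus-enzyme low.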
# Apaf-1 inh conf2 – confirmation of Apaf-1 inhibitors; inhibition, % at 20 µM; 1,800 tested, 25% active; shares compounds with Apaf1 inhib; reconstituted apoptosome, caspase-3 DEVD-Rh110 fluorescence; AID 504614;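 active = mean inhibition of at least 40% at 20 µM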;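 note: plate controls were DMSO wells for no effect and DEVD-CHO caspase inhibitor control wells for full effect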
# Rh110 interf inh – counter-screen for Apaf-1 inhibitors: fluorescence interference; 1,800 tested, under 10 active; Rh110 fluorescence interference, quenched caspase reaction; shares compounds with Apaf1 inhib; AID 504615; activation (fluorescence interference), % at 20 µM;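 active = signal rise of 40% or more at 20 µM, treated as a fluorescence artifact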
# Fluor interf inh – Apaf-1 inhibitor counter-screen fluorescence artifact; shares compounds with Apaf1 inhib; fluorescence interference counterscreen, Apaf-1 assay format; IC50, µM; 460 tested, under 10 active; call rule not given here
# * = called active by the depositor; x = no result given; ! = not confirmed by another sample.
SMILES,Apaf1 inhib,PAD4 inh,GSTO1 counter,CTSL1 counter,TDP2 absorb,Apaf-1 inh conf2,Rh110 interf inh,others
Clc1ccc(C2=NCCN2)cc1,10.6,3.6,4.8,-0.6,-6.7,x,x,
CC(C)c1ccc(OC(=O)c2cccc(S(=O)(=O)N3CCN(C)CC3)c2)cc1,23.4,-0.9,-1.0,1.9,2.6,x,x,
C[C@H]1CN([C@@H](C)CO)C(=O)Cc2cc(NC(=O)CCC(F)(F)F)ccc2O[C@H]1CN(C)Cc1ccc(C(F)(F)F)cc1,25.4,-1.8,x,x,-12.9,x,x,
COCCCNC(=O)C[C@H]1C[C@@]2(C(=O)OC)C(=C[C@H](C3CCCC3)O[C@@H]2C)N(Cc2ccco2)C1=O,x,x,x,x,-2.8,x,x,
O=C1Cc2cc([N+](=O)[O-])ccc2N1c1c(Cl)cccc1Cl,43.2*,-8.7,9.2,5.8,7.9,11.0,1.6,
Cc1ccc(S(=O)(=O)NCc2ccc3c(c2)cc(C)n3C)cc1,50.6*,11.4,0.7,-0.3,-7.3,3.6,11.1,
COc1ccc(CN(C)C(=O)c2ccc(OCC(=O)Nc3cccc(C(F)(F)F)c3)c(OC)c2)c(OC)c1,44.9*,1.8,-2.3,-0.3,0.4,34.9,-1.2,
Oc1ccc(/C=N/N2CCN(C3c4ccccc4-c4ccccc43)CC2)cc1,-24.8,0.6,0.1,2.5,4.1,x,x,
COc1ccc(C[C@H]2CN3C(=NC[C@@H]3C(C)C)N2C[C@H](C)NC(=O)c2ccc(C)c(Br)c2)cc1,48.1*,-5.0,-4.0,2.0,-4.6,17.8,11.1,
CCOC(=O)C1=C(CN2CCN(c3ccc(F)cc3)CC2)NC(=O)NC1c1cccs1 (stereo not given),41.2*,1.4,-4.3,0.0,-13.9,22.7,13.9,
CC(C)(C)c1ccc(NC(=O)CCNC(=O)c2ccco2)cc1,2.6,1.7,1.9,-2.7,-4.6,x,x,
CCCOc1ccc(C(=O)N/N=C/c2c[nH]c3ccc(Br)cc23)cc1,24.7,-3.5,-17.6,7.7,-13.3,x,x,
C=CCNC(=O)c1c(N)n(-c2cccc(S(N)(=O)=O)c2)c2nc3ccccc3nc12,60.9*,-15.5,1.4,1.1,-3.4,15.5,9.3,
COC(=O)c1ccc2nc(-c3ccco3)c(Cc3ccsc3)n2c1,x,x,x,x,1.6,x,x,
O=C(Cn1cc2c(n1)CCCC2)NCCCN1CCCC1,41.0*,-2.9,3.6,-1.2,-4.0,38.8,-0.3,
C#CCOCCOCCOCCNc1nc(N2CCN(C(=O)[C@H]([C@@H](C)CC)n3cc(CCCN=C(N)N)nn3)CC2)nc(N2CCN(C(=O)[C@H](CCCCN)n3cc(CC(C)O)nn3)CC2)n1 (stereo not given in full),-3.6,-1.1,4.3,1.5,-1.4,x,x,
CC(C)(C)c1ccc(S(=O)(=O)N2CCCC(C(=O)N3CCN(Cc4ccccc4)CC3)C2)cc1 (stereo not given),x,x,x,x,-1.3,x,x,
CCOc1ccc(C=Nn2c(-c3cccc(OC(C)C)c3)n[nH]c2=S)cc1,x,x,x,x,-6.4,x,x,
O=C1N(CC[C@@H](O)c2ccccc2)CCC12CCC(c1ccccc1)CC2 (stereo not given in full),x,x,x,x,-10.9,x,x,
Cc1ccccc1NC(=O)[C@H]1CC(=O)O[C@@H]1c1ccccc1,x,x,x,x,3.0,x,x,
O=C1Cc2cc(S(=O)(=O)N3CCNCC3)ccc2N1,40.1*,0.5,x,x,2.0,10.3,6.3,
CCCCCCCCN1C(=O)[C@@H](CC(=O)N2CCCCC2)C[C@@]2(C(=O)OC)C1=C[C@H](C1CCCC1)O[C@@H]2C,x,x,x,x,7.9,x,x,
COC(=O)c1c(N)n(-c2ccc(NC(C)=O)cc2)c2nc3ccccc3nc12,48.8*,-4.4,-1.0,-2.1,0.8,23.8,3.6,
C[C@@]12CCC=C[C@H]1[C@H](c1ccc3ccccc3c1Br)N(Cc1ccccc1)C2=O,49.2*,1.5,x,x,-7.9,49.8*,3.9,Fluor interf inh=>100
CCCCN1C(=N)N([C@@H](CN2CCC[C@H]2CN2C(N)=NC[C@@H]2Cc2ccccc2)C(C)C)C[C@H]1Cc1ccccc1,38.4,0.4,x,x,-4.8,x,x,
SMILES,Apaf1 inhib,PAD4 inh,GSTO1 counter,CTSL1 counter,TDP2 absorb,Apaf-1 inh conf2,Rh110 interf inh,others
Cc1cc2cc(CNC(=O)NC3CCCCC3)ccc2n1C,50.8*,0.0,-1.4,-3.8,7.1,15.8,10.7,
O=C(c1ccc(OCCN2CCCCC2)cc1)c1c(-c2ccc(O)cc2)sc2cc(O)ccc12,46.9*,-3.1,-45.5,-0.7,6.6,7.9,-4.7,
CSc1ccc(/C=N/NC(=O)CNc2cccc3ccccc23)cc1,85.7*,-0.1,0.7,4.6,7.3,15.7,-2.8,
Cc1csc(N/N=C/c2ccc([N+](=O)[O-])cc2)n1,0.7,1.4,-3.1,-2.1,-5.0,x,x,
CC(C)CCC(C)N=Cc1c(O)n(Cc2ccccc2)c(=O)c2ccccc12 (stereo not given),59.7*,-7.3,-2.8,-0.6,-0.8,56.2*,2.8,Fluor interf inh=>100
Cc1ccc(OCCNC(=O)[C@@H](Cc2ccccc2)NC(=O)[C@H]2O[C@@H](n3ccc(=O)[nH]c3=O)[C@H](O)[C@@H]2O)cc1C,x,x,x,x,-2.2,x,x,
CC(CO)(CO)NC(=O)c1ccc(C#Cc2cccc(F)c2)cn1,x,x,x,x,6.4,x,x,
O=C(NCCOc1nc(N2CCCCC2)nc(N2CCCCC2)n1)Nc1ccccc1,40.9*,2.1,-0.1,-0.1,-11.2,14.7,10.6,
CC(=O)N1CCN(C(=S)NC(=O)C23CC4CC(CC(C4)C2)C3)CC1,47.5*,-2.7,9.9,-2.4,-4.2,2.9,-7.7,
C=CCn1c(Cc2cccs2)nnc1SCC(=O)Nc1cccc2ccccc12,x,x,x,x,-1.1,x,x,
O=C1Cc2ccccc2C(=O)N1OCc1ccc(Cl)cc1,95.3*,-12.6,9.0,1.0,-0.5,28.8,10.0,
Fc1ccccc1NC(=S)Nc1cccc2cnccc12,97.4*,13.8,33.3,-0.9,4.9,11.7,-4.0,
CN(C)c1ccc(N=Cc2nc(-c3ccccc3)oc2OC(=O)c2ccccc2)cc1,2.7,-2.9,2.3,8.1,2.8,x,x,
CCN(C(=S)NC(=O)c1ccco1)c1cccc2ccccc12,82.5*,-16.1,x,x,11.3,16.9,7.6,
C[C@H](CO)N1C[C@H](C)[C@@H](CN(C)Cc2ccc(Cl)c(Cl)c2)Oc2c(NC(=O)CCC(F)(F)F)cccc2C1=O,46.1*,2.3,x,x,0.4,22.9,17.4,
COc1ccc(OCc2cc(C(=O)N3CCC(OC)CC3)no2)c2ccccc12,49.3*,-4.3,1.2,-2.4,4.3,24.9,6.1,
CCN1CCN(Cc2ccc(NC(=O)c3ccc(C)c(NC(=O)C(=O)c4c[nH]c5ccccc45)c3)cc2C(F)(F)F)CC1,74.4*,-4.0,-20.0,2.2,-8.2,34.7,0.8,
COC(=O)[C@]12C[C@H](CC(=O)NCCc3ccccc3OC)C(=O)N(Cc3ccc(Cl)cc3Cl)C1=C[C@H](C(C)C)O[C@@H]2C1CC1,x,x,x,x,-5.1,x,x,
C=CCc1cccc(/C=N/NC(=O)CNc2cccc3ccccc23)c1O,96.4*,3.5,-2.4,-1.6,-5.6,13.4,4.5,
